ChEMBL document CHEMBL1133953, “Modulation of human mammary cell sensitivity to paclitaxel by new quinoline sulfonamides” (Bioorg Med Chem Lett, 2001)
“And” between values parts separate entries of the source, which are not always exact repeats. Identical values can stand only once.

What was measured:
MDA-MB-435 [1] = assay: Percent reduction of inhibitory concentration against LCC6-MDR human breast cancer cell line at 5 uM concentration; assay type: functional; settings: for Reduction: in the assay text read “at 1 uM concentration” for “at 5 uM concentration”
Method in brief: (§1)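 Paclitaxel was tested against MDR1-transfected LCC6-MDR cells while co-administered with each reversal agent at fixed concentrations (four levels overall). Paclitaxel IC50 was determined under each condition. Percent IC50 reduction, taken as reversal activity, was calculated relative to paclitaxel alone.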

MDA-MB-435 [2] = assay: Reversal activity against LCC6-MDR human breast carcinoma cell line; assay type: functional; method in brief: as §1
MDA-MB-435 [3] = assay: Cytotoxicity against paclitaxel sensitive LCC6-WT-human breast carcinoma cell line; assay type: functional, cell-based
MDA-MB-435 [4] = assay: Inhibition of LCC6-MDR-MDR1 transfected cell line growth was determined at 10 uM; assay type: functional; settings: Homo sapiens
MDA-MB-435 [5] = assay: Cytotoxicity against paclitaxel resistant LCC6-MDR-MDR1 transfected cell line; assay type: functional, cell-based; settings: Homo sapiens
MDA-MB-435 [6] = assay: Inhibition of LCC6-WT-human breast carcinoma cell line growth was determined at 10 uM; assay type: functional
MDA-MB-435 [7] = assay: Inhibition of LCC6-MDR human breast carcinoma cell line growth was determined at 5 uM; No growth inhibition; assay type: functional, cell-based
MDA-MB-435 [8] = assay: Inhibition of LCC6-MDR human breast carcinoma cell line growth was determined at 1 uM; No growth inhibition; assay type: functional, cell-based
MDA-MB-435 [9] = assay: Inhibitory concentration against LCC6-MDR human breast cancer cell line; assay type: functional, cell-based; method in brief: as §1
MDA-MB-435 [10] = assay: Percent reduction of inhibitory concentration against LCC6-MDR human breast cancer cell line at 1 uM concentration

SMILES | IC50 reduction (MDA-MB-435 [1]) | IC50 (MDA-MB-435 [3]) [nM] | IC50 (MDA-MB-435 [5]) [nM] | inhibition (MDA-MB-435 [7]) | inhibition (MDA-MB-435 [8]) | further results
CC(=O)O[C@H]1C(=O)[C@@]2(C)C([C@H](OC(=O)c3ccccc3)[C@]3(O)C[C@H](OC(=O)[C@H](O)[C@@H](NC(=O)c4ccccc4)c4ccccc4)C(C)=C1C3(C)C)[C@]1(OC(C)=O)CO[C@@H]1C[C@@H]2O.O=S(=O)(c1ccc2ccccc2c1)N(CCCCCCNc1ccnc2cc(Cl)ccc12)Cc1ccccc1 (some centres undefined) [listing 1 of 2 here] | 99% and 54% and 39% |  |  |  |  | Reversal activity (MDA-MB-435 [2]): 99%
COc1cc(NC(C)CCCNS(=O)(=O)c2ccc3ccccc3c2)c2ncccc2c1 (centres undefined) |  | > 10000 | > 10000 |  |  | inhibition at 10 µM (MDA-MB-435 [4]): 8%; inhibition at 10 µM (MDA-MB-435 [6]): 16%
COc1cc(NC(C)CCCN(Cc2ccccc2)S(=O)(=O)c2ccc3ccccc3c2)c2ncccc2c1 (centres undefined) |  | > 10000 | > 10000 |  |  | inhibition at 10 µM (MDA-MB-435 [4]): 8%; inhibition at 10 µM (MDA-MB-435 [6]): 0%
CC(=O)O[C@H]1C(=O)[C@@]2(C)C([C@H](OC(=O)c3ccccc3)[C@]3(O)C[C@H](OC(=O)[C@H](O)[C@@H](NC(=O)c4ccccc4)c4ccccc4)C(C)=C1C3(C)C)[C@]1(OC(C)=O)CO[C@@H]1C[C@@H]2O.O=S(=O)(c1ccc2ccccc2c1)N(CCCCNc1ccnc2cc(Cl)ccc12)Cc1ccccc1 (some centres undefined) [listing 1 of 2 here] |  |  |  | No inhibition | No inhibition | 
O=S(=O)(c1ccc2ccccc2c1)N(CCCCCCNc1ccnc2cc(Cl)ccc12)Cc1ccccc1 |  | 1700 | 2000 |  |  | 
CC(=O)O[C@H]1C(=O)[C@@]2(C)C([C@H](OC(=O)c3ccccc3)[C@]3(O)C[C@H](OC(=O)[C@H](O)[C@@H](NC(=O)c4ccccc4)c4ccccc4)C(C)=C1C3(C)C)[C@]1(OC(C)=O)CO[C@@H]1C[C@@H]2O.COc1cc(NC(C)CCCN(Cc2ccccc2)S(=O)(=O)c2ccc3ccccc3c2)c2ncccc2c1 (some centres undefined) [listing 1 of 2 here] |  |  |  | No inhibition | No inhibition | 
CC(=O)O[C@H]1C(=O)[C@@]2(C)C([C@H](OC(=O)c3ccccc3)[C@]3(O)C[C@H](OC(=O)[C@H](O)[C@@H](NC(=O)c4ccccc4)c4ccccc4)C(C)=C1C3(C)C)[C@]1(OC(C)=O)CO[C@@H]1C[C@@H]2O.O=S(=O)(c1ccc2ccccc2c1)N(CCCCNc1ccnc2cc(Cl)ccc12)Cc1ccccc1 (some centres undefined) [listing 2 of 2 here] | 99% |  |  |  |  | Reduction (MDA-MB-435 [1]): 70%
CC(=O)O[C@H]1C(=O)[C@@]2(C)C([C@H](OC(=O)c3ccccc3)[C@]3(O)C[C@H](OC(=O)[C@H](O)[C@@H](NC(=O)c4ccccc4)c4ccccc4)C(C)=C1C3(C)C)[C@]1(OC(C)=O)CO[C@@H]1C[C@@H]2O.COc1cc(NC(C)CCCNS(=O)(=O)c2ccc3ccccc3c2)c2ncccc2c1 (some centres undefined) [listing 1 of 2 here] | 97% |  |  |  |  | Reduction (MDA-MB-435 [1]): 36%
O=S(=O)(c1ccc2ccccc2c1)N(CCCCNc1ccnc2cc(Cl)ccc12)Cc1ccccc1 |  | > 10000 | > 10000 |  |  | inhibition at 10 µM (MDA-MB-435 [4]): 3%; inhibition at 10 µM (MDA-MB-435 [6]): 6%
CC(=O)O[C@H]1C(=O)[C@@]2(C)C([C@H](OC(=O)c3ccccc3)[C@]3(O)C[C@H](OC(=O)[C@H](O)[C@@H](NC(=O)c4ccccc4)c4ccccc4)C(C)=C1C3(C)C)[C@]1(OC(C)=O)CO[C@@H]1C[C@@H]2O.O=S(=O)(c1ccc2ccccc2c1)N(CCCCCCNc1ccnc2cc(Cl)ccc12)Cc1ccccc1 (some centres undefined) [listing 2 of 2 here] |  |  |  | No inhibition | No inhibition | 
CC(=O)O[C@H]1C(=O)[C@@]2(C)[C@H]([C@H](OC(=O)c3ccccc3)[C@]3(O)C[C@H](OC(=O)[C@H](O)[C@@H](NC(=O)c4ccccc4)c4ccccc4)C(C)=C1C3(C)C)[C@]1(OC(C)=O)CO[C@@H]1C[C@@H]2O [PACLITAXEL] | 0% | 8 | 612 |  |  | IC50 (MDA-MB-435 [9]): 490 nM
CC(=O)O[C@H]1C(=O)[C@@]2(C)C([C@H](OC(=O)c3ccccc3)[C@]3(O)C[C@H](OC(=O)[C@H](O)[C@@H](NC(=O)c4ccccc4)c4ccccc4)C(C)=C1C3(C)C)[C@]1(OC(C)=O)CO[C@@H]1C[C@@H]2O.COc1cc(NC(C)CCCN(Cc2ccccc2)S(=O)(=O)c2ccc3ccccc3c2)c2ncccc2c1 (some centres undefined) [listing 2 of 2 here] | 96% |  |  |  |  | Reduction (MDA-MB-435 [10]): 55%
CC(=O)O[C@H]1C(=O)[C@@]2(C)C([C@H](OC(=O)c3ccccc3)[C@]3(O)C[C@H](OC(=O)[C@H](O)[C@@H](NC(=O)c4ccccc4)c4ccccc4)C(C)=C1C3(C)C)[C@]1(OC(C)=O)CO[C@@H]1C[C@@H]2O.COc1cc(NC(C)CCCNS(=O)(=O)c2ccc3ccccc3c2)c2ncccc2c1 (some centres undefined) [listing 2 of 2 here] |  |  |  | No inhibition | No inhibition | 
